The record followed here is ChEMBL document CHEMBL1149128, “Novel endoperoxide antimalarials: synthesis, heme binding, and antimalarial activity” (J Med Chem, 2004).

One assay deals with Plasmodium falciparum. Kind of assay: In vitro antimalarial activity against Plasmodium falciparum D10.
The species named for assay [1] is Homo sapiens. The assay can be described thus: Lysis of human erythrocytes at a concentration of 1 mM for 30 minutes at 37 degree C. Format: functional. In a few lines:
(§1)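 Washed human erythrocytes (0.4 × 10⁸ cells) in phosphate-buffered saline with no protein in the medium; compound at 1 mM final; 30 min at 37 °C. Cells pelleted, then supernatant absorbance compared with freeze-thawed cells to give percent hemolysis.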

The species entered for assay [2] is Homo sapiens. Kind of assay: Compound was evaluated for the lysis of human erythrocytes at a concentration of 1 mM for 30 minutes at 37 degree C. Format: functional. In a few lines:
as §1

Usually IC50 stands for the midpoint of a concentration-inhibition curve. In the assay on Plasmodium falciparum, `c1ccc([C@H]2OO[C@@H](C3CCCCC3)[C@@H]3O[C@@H]32)cc1` came in with an IC50 of more than 10000 nM. In the assay listed under Homo sapiens [1], this compound displayed a Hemolysis of 2%.

In the assay on Plasmodium falciparum, `CCCCCCC[C@H]1OO[C@@H](CCC)[C@@H]2O[C@@H]21` came in with a 50% inhibitory concentration (IC50) of more than 10000 nM. The Hemolysis in the assay filed under Homo sapiens [1] was found to be 47%.

For the compound `C[C@]12COO[C@H](c3ccccc3)[C@H]1O2`, in the assay with Plasmodium falciparum, the IC50 was more than 10000 nM. In the assay filed under Homo sapiens [1], this compound yielded a Hemolysis of 2%.

Take `C[C@@H]1CC[C@H]2[C@@H](C)C(=O)O[C@@H]3O[C@@]4(C)CC[C@@H]1[C@]32OO4` [ARTEMISININ]: the Hemolysis in the assay filed under Homo sapiens [2] is given as 4%.

The compound `C1CC([C@H]2OO[C@@H](C3CCC3)[C@@H]3O[C@@H]32)C1` showed an IC50 in the assay with Plasmodium falciparum of 2900 nM. In the assay filed under Homo sapiens [1], the Hemolysis was 1%.

Take `C1CCC([C@H]2OO[C@@H](C3CCCC3)[C@@H]3O[C@@H]32)C1`: inhibition in the assay with Plasmodium falciparum was half-maximal at 500 nM (IC50). In the assay filed under Homo sapiens [1], this compound had a Hemolysis of 8%.

Take `c1ccc([C@H]2OO[C@@H](c3ccccc3)[C@@H]3O[C@@H]32)cc1`: the IC50 in the assay with Plasmodium falciparum is more than 10000 nM. In the assay listed under Homo sapiens [1], this compound showed a Hemolysis of 5%.

As to `C1=C[C@H](c2ccccc2)OO[C@@H]1c1ccccc1`, the IC50 with Plasmodium falciparum was found to be 6000 nM. The compound further returned a Hemolysis in the assay listed under Homo sapiens [1] of 4%.

`C1CCC([C@H]2OO[C@@H](C3CCCC3)[C@H]3O[C@H]32)C1` came in with an IC50 in the assay on Plasmodium falciparum of 500 nM. The compound further returned a Hemolysis in the assay filed under Homo sapiens [1] of 9%.

Compound `C1CCC([C@H]2OOC[C@@H]3O[C@@H]32)C1` gave an IC50 with Plasmodium falciparum of 1400 nM. Moreover, the Hemolysis in the assay listed under Homo sapiens [1] worked out at 1%.

On to `C1CCC(C[C@H]2OOC[C@@H]3O[C@@H]32)CC1`, for which, in the assay with Plasmodium falciparum, the IC50 is more than 10000 nM. Also, in the assay listed under Homo sapiens [1], the Hemolysis was 3%.

Consider `C[C@@H]1OO[C@H](CC(=O)OC23CC4CC(CC(C4)C2)C3)[C@@H]2O[C@@H]21`, for which, in the assay with Plasmodium falciparum, the IC50 turned out to be 5000 nM. The compound also registered a Hemolysis in the assay listed under Homo sapiens [1] of 4%.

Turning to `C[C@H]1C=C[C@@H](CC(=O)OC23C[C@H]4C[C@@H](C2)C[C@@H](C3)C4)OO1`, in the assay with Plasmodium falciparum, the midpoint of inhibition, the IC50, lay at 1000 nM. In the assay listed under Homo sapiens [1], this compound came in with a Hemolysis of 27%.

Regarding `C1=C[C@@H](C2CCCCC2)OOC1`, half-maximal inhibition in the assay on Plasmodium falciparum (IC50) was put at 3200 nM. The Hemolysis in the assay listed under Homo sapiens [1] was found to be 100%.

`C1CCC([C@H]2OOC[C@@H]3O[C@@H]32)CC1` showed an IC50 in the assay on Plasmodium falciparum of more than 10000 nM. In the assay filed under Homo sapiens [1], the Hemolysis was 2%.

In the assay on Plasmodium falciparum, `C1CCC([C@H]2OOC[C@H]3O[C@@H]23)C1` displayed a 50% inhibitory concentration (IC50) of 1400 nM. The compound also gave a Hemolysis in the assay listed under Homo sapiens [1] of 1%.

In the assay on Plasmodium falciparum, `CCC[C@H]1C=C[C@@H](CCC)OO1` showed an IC50 of more than 10000 nM. The compound further came in with a Hemolysis in the assay filed under Homo sapiens [1] of 2%.

With `C1CCC([C@H]2OO[C@@H](C3CCCCC3)[C@@H]3O[C@@H]32)CC1`, the IC50 in the assay with Plasmodium falciparum worked out at 500 nM. This compound also registered a Hemolysis in the assay filed under Homo sapiens [1] of 6%.

`C1CCC([C@H]2OO[C@@H](C3CCCCC3)[C@H]3O[C@H]32)CC1` yielded a 50% inhibitory concentration (IC50) in the assay with Plasmodium falciparum of 320 nM. This compound had a Hemolysis in the assay listed under Homo sapiens [1] of 5%.

Consider `C1=C[C@@H](C2CCCC2)OOC1`, for which the IC50 in the assay with Plasmodium falciparum is more than 10000 nM. The compound further had a Hemolysis in the assay filed under Homo sapiens [1] of 11%.

For `C[C@H]1C=C[C@@H](CCCO)OO1`, the 50% inhibitory concentration (IC50) with Plasmodium falciparum is 2500 nM. The Hemolysis in the assay filed under Homo sapiens [1] is recorded as 0%.

In the case of `C[C@@H]1OO[C@H](CC(=O)OC23CC4CC(CC(C4)C2)C3)[C@H]2O[C@H]21`, in the assay with Plasmodium falciparum, half-maximal inhibition (IC50) required 1300 nM. In the assay listed under Homo sapiens [1], this compound registered a Hemolysis of 6%.

Consider `C1=C[C@@H](C23C[C@H]4C[C@@H](C2)C[C@@H](C3)C4)OOC1`, for which the IC50 in the assay on Plasmodium falciparum is 1300 nM. Besides, in the assay listed under Homo sapiens [1], the Hemolysis is 100%.

`C1=C[C@H](C2CCCC2)OO[C@@H]1C1CCCC1`: in the assay with Plasmodium falciparum, the IC50 is 600 nM. In addition, the Hemolysis in the assay filed under Homo sapiens [1] amounted to 52%.

The compound `CCCCCCC[C@@H]1C=C[C@H](CCC)OO1` came in with an IC50 with Plasmodium falciparum of more than 10000 nM. The compound also came in with a Hemolysis in the assay listed under Homo sapiens [1] of 62%.

Regarding `C1C2CC3CC1CC([C@H]1OOC[C@@H]4O[C@@H]41)(C2)C3`, the IC50 with Plasmodium falciparum stood at 4000 nM. In addition, the Hemolysis in the assay filed under Homo sapiens [1] amounted to 41%.

In the assay on Plasmodium falciparum, `C1=C[C@H](C2CCCCC2)OO[C@@H]1C1CCCCC1` displayed an IC50 of 1200 nM. The compound further displayed a Hemolysis in the assay filed under Homo sapiens [1] of 100%.

As for `C1CCC(C[C@H]2OOC[C@H]3O[C@@H]23)CC1`, in the assay on Plasmodium falciparum, inhibition was half-maximal at 2000 nM (IC50). The same compound had a Hemolysis in the assay listed under Homo sapiens [1] of 6%.

As to `C1=C[C@H](C2CCCCC2)OO[C@@H]1c1ccccc1`, the IC50 in the assay with Plasmodium falciparum amounted to 8100 nM. This compound registered a Hemolysis in the assay listed under Homo sapiens [1] of 9%.

With `C1CC([C@H]2OO[C@@H](C3CCC3)[C@H]3O[C@H]32)C1`, in the assay with Plasmodium falciparum, the IC50 was found to be 1600 nM. In the assay filed under Homo sapiens [1], this compound yielded a Hemolysis of 1%.

For `C1=C[C@@H](CC2CCCCC2)OOC1`, half-maximal inhibition in the assay on Plasmodium falciparum (IC50) required 9500 nM. The compound further came in with a Hemolysis in the assay listed under Homo sapiens [1] of 100%.

In the assay filed under Homo sapiens [1], `O=C(c1ccccc1)[C@H]1O[C@H]1[C@@H](O)c1ccccc1` (stereo in doubt; 7j) gave a Hemolysis of 2%.

`O=C(C1CCCCC1)[C@H]1O[C@H]1[C@@H](O)C1CCCCC1` had an IC50 with Plasmodium falciparum of more than 10000 nM. Also, in the assay listed under Homo sapiens [1], the Hemolysis is 8%.

Take `C[C@H]1C=C[C@@H](c2ccccc2)OO1`: the IC50 in the assay with Plasmodium falciparum is more than 10000 nM. In addition, in the assay listed under Homo sapiens [1], the Hemolysis was 32%.

In the assay on Plasmodium falciparum, `C1=C[C@H](C2CCC2)OO[C@@H]1C1CCC1` showed an IC50 of more than 10000 nM. In the assay filed under Homo sapiens [1], the Hemolysis worked out at 32%.

In the assay with Plasmodium falciparum, `CCCCCCC[C@H]1OO[C@@H](CCC)[C@H]2O[C@H]21` registered an IC50 of more than 10000 nM. For the same compound, in the assay listed under Homo sapiens [1], the Hemolysis stood at 51%.

In the assay on Plasmodium falciparum, `C[C@@H]1OO[C@H](c2ccccc2)[C@H]2O[C@H]21` showed an IC50 of more than 10000 nM. In the assay filed under Homo sapiens [1], this compound registered a Hemolysis of 2%.

In the assay filed under Homo sapiens [1], `CCN(CC)CCCC(C)Nc1ccnc2cc(Cl)ccc12` (stereo not given) [CHLOROQUINE] showed a Hemolysis of 1%.

For the compound `c1ccc(C2(c3ccccc3)OOCC3OC32)cc1` (stereo not given), 5000 nM corresponded to half-maximal inhibition in the assay on Plasmodium falciparum (IC50). In the assay filed under Homo sapiens [1], this compound registered a Hemolysis of 1%.
